Bioassay records deposited in PubChem by Broad Institute.
ARNT TACC3 PPI = disruptors of ARNT/TACC3 protein interaction, primary screen, biochemical, AlphaScreen, single concentration; AlphaScreen His-ARNT PAS-B/GST-TACC3 binding, luminescence; TACC3 fragment carries E629A point mutation; inhibition, % at 9.99 µM; 390,000 tested, 0.66% active;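 active means mean inhibition of replicates at least 50% and at least half of replicates each reaching 50%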;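 further: 0% = complete ARNT plus TACC3 wells and 100% = ARNT alone without TACC3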
CASP6 VEID inh = human caspase-6 inhibitors, primary screen, biochemical, VEID-R110 fluorescence, single point, set 2; P55212; purified caspase-6, Z-VEID-R110 cleavage fluorescence; inhibition, % at 12.5 µM; 350,000 tested, 0.53% active; AID 686996, 2013;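 active means mean inhibition across replicates at least about 35%, with every replicate also reaching that limit, limit read from the data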;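 further: 0% = median of neutral control wells and 100% = no fluorescence left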
Target sequence (P55212 24-179 limits assumed): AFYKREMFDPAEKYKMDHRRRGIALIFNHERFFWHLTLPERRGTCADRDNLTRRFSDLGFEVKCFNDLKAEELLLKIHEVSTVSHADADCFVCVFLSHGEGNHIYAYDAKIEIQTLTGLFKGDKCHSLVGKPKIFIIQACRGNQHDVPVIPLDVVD
Target sequence (P55212 194-293 limits assumed): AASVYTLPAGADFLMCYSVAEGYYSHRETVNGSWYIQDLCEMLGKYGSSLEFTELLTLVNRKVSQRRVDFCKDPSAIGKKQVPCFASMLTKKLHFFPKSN
S100A4 inh HTS = inhibitors of S100A4-myosin IIA peptide binding, primary screen, biochemical, fluorescence polarization, TAMRA-MyoIIA peptide. Protein S100-A4 (Homo sapiens), P26447. inhibition, % at 10.7 µM. 360,000 tested, 0.14% active. AID 652163, 2013;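 active means mean inhibition of at least 70% across replicates, with every replicate also reaching that level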
Target sequence (P26447 whole entry, looked up): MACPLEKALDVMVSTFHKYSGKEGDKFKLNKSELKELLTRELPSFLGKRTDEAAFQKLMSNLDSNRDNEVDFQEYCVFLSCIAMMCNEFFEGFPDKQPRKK
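assay system = human S100A4 monomer with TAMRA-labelled myosin IIA peptide | also added = labelled myosin peptide probe, 5 nM | incubation = 5 min between mix addition and reading | control set = DMSO and TFP controls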
ERAP1 inh = human ERAP1 aminopeptidase inhibitors, primary screen, biochemical, single point, plate reader. inhibition, % at 10.7 µM. recombinant ERAP1, Leu-AMC fluorescence, 60 min. Endoplasmic reticulum aminopeptidase 1 (Homo sapiens), Q9NZ08. 340,000 tested, 0.15% active;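 active means mean replicate inhibition of at least 30%, or all replicates individually reaching that 30% level; inactive means mean below 30% and not every replicate reaching it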;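 further: 0% = neutral control wells and 100% = L-leucinethiol positive control wells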
PGC1a acetyl inh = inhibitors of PGC1a acetylation signal, primary screen, cell-based, U2OS, AlphaScreen, inhibitor mode | 350,000 tested, 0.17% active | AlphaScreen anti-acetyl-lysine; with virally co-expressed GCN5 acetyltransferase | inhibition, % at 15.6 µM | AID 651687, 2012;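 active means every replicate shows inhibition of at least 40%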;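 further: 0% = neutral control wells and 100% = positive control wells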
rRNA inh HTS = reduced GFP signal of wild-type E. coli, primary screen, bacterial rRNA inhibitor project, GFP/RFP fluorescence, OD600, single point | E. coli WT GFP vs humanized-ribosome RFP mutants, 24 h; active compounds read low; DMSO median 0, no signal -100 | 350,000 tested, 1.6% active | GFP signal change (wild-type ribosome), % (no concentration beside the values);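 active means significant combined selectivity score with lowered wild-type GFP, culture density cut under 30%, mutant RFP and density less affected; inactive means any of these conditions unmet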
The depositor's hits bear a star; / = no result given. Shown are actives, neighbours in structure and some others; about 2.4% of the full set was active somewhere.

SMILES	ARNT TACC3 PPI	CASP6 VEID inh	S100A4 inh HTS	ERAP1 inh	PGC1a acetyl inh	rRNA inh HTS
COc1cc(Br)cc(CN2CCN(C/C=C/c3ccccc3)CC2)c1O	10.4	38.4*	-3.2	4.2	-10.1	-33.6*
O=C1C(Cl)=C(NCc2cccnc2)C(=O)c2ccccc21	22.7	86.6*	-11.1	3.8	/	-17.8
CN(CC(=O)Nc1ccccc1Cl)C(=O)COC(=O)c1nc(Cl)c(Cl)c(Cl)c1Cl	-3.8	1.3	-8.3	1.8	-42.0	-17.8*
O=C(CSc1ccc2nnc(-c3ccccn3)n2n1)N1CCN(c2ccccc2)CC1	66.5*	-0.3	-8.4	4.9	2.8	-3.3
O=C(C(=O)N1CCC(CNS(=O)(=O)c2ccc(F)c(F)c2)CC1)c1cc2ccccc2o1	/	1.1	22.9	4.5	/	-12.4*
COc1ccc(CC(=O)NNC(=O)c2cnccn2)cc1	25.0	-0.5	3.6	-1.7	10.5	4.1
O=C(NC(=S)Nc1ccc(S(=O)(=O)Nc2nccs2)cc1)c1ccccc1	-4.0	/	/	/	2.2	/
O=C(c1cccc(F)c1)N1CC[C@@H]2[C@H](CO)Nc3ccc(-c4ccc(F)cc4)cc3[C@@H]21	0.2	-2.0	-9.8	0.7	2.4	-30.4
Cc1ccc(S(=O)(=O)C(NC(=O)c2ccccc2)=C(Cl)Cl)cc1	-2.9	/	/	/	-59.7	/
COC1=C(N)C(=O)c2nc(C)ccc2C1=O	29.6*	56.0*	2.1	1.7	9.0	14.2
CN(C)C(=O)C[C@H]1CC[C@H]2[C@H](COc3ccc(NC(=O)NCc4ccccc4)cc3C(=O)N2C)O1	-6.0	/	-18.9	/	-1.3	2.7
O=C(C/C=N\OCc1ccc([N+](=O)[O-])cc1)Nc1ccc(Cl)cc1	3.5	0.6	-9.3	7.3	/	-40.5*
CC(C)OCCCNC(=O)CN1C(=O)COc2ccc(S(=O)(=O)N3CCCCCC3)cc21	-2.1	36.8*	1.0	-0.1	-1.2	0.3
NC(=S)NNc1cccc2cccnc12	65.2*	9.9	2.0	-0.8	/	-26.5
CCCNC(=O)N1CC[C@@H]2[C@@H](CO)N(C)c3ccc(-c4ccc(F)cc4)cc3[C@@H]21	20.9	3.1	92.9*	1.8	20.8	-6.2
O=C(O)c1sc(C(=O)O)c(-c2ccccc2)c1-c1ccccc1	/	2.3	1.3	4.4	/	2.7
COc1ccc(Cl)cc1S(=O)(=O)N1CCCC1=O	-7.0	0.6	-1.7	3.4	11.4	15.2
O=C(Nc1cccc(S(=O)(=O)N2CCCCC2)c1)C1CC(=O)N(Cc2ccccc2)C1 (stereo unspecified)	0.9	3.1	-5.5	-6.5	-12.0	-24.5*
O=[N+]([O-])c1ccc(O)c(/C=N/Nc2nc3ccccc3[nH]2)c1	83.5*	8.3	-2.8	-0.3	/	-54.6
COc1ccccc1-c1cnc2c(c1)C(=O)N([C@@H](C)CO)C[C@H](C)[C@H](CN(C)C(=O)c1ccccc1)O2	8.7	/	/	/	3.9	1.2
CO[C@H]1CN(C)C(=O)c2ccc(NS(=O)(=O)c3ccc(Cl)cc3)cc2OC[C@H](C)N(C(=O)NC(C)C)C[C@H]1C	7.0	-0.3	9.2	0.8	-14.4	-1.5
CC(C)C#Cc1cnc2c(c1)C(=O)N([C@H](C)CO)C[C@H](C)[C@@H](CN(C)C(=O)CN1CCOCC1)O2	13.0	-3.1	-16.0	0.5	7.6	4.3
O=C(CCN1C(=O)/C(=C\C=C\c2ccccc2)SC1=S)Nc1ccccc1C(=O)O	-2.1	45.2*	1.9	5.3	/	-6.0
CCN1C(=O)/C(=C2\SC(=S)N(c3c(C)n(C)n(-c4ccccc4)c3=O)C2=O)c2ccccc21	14.8	/	/	/	-5.2	/
CCC(=O)N1C[C@H](C)[C@@H](OC)CN(C)C(=O)c2cc(NC(=O)CC(F)(F)F)ccc2OC[C@@H]1C	/	/	/	/	/	1.9
O=[N+]([O-])c1ccc(N2CCN(Cc3ccc([N+](=O)[O-])o3)CC2)cc1	0.0	3.1	3.3	-0.7	-11.3	-23.0*
